Consider 1 compound from ChEMBL document CHEMBL4321880 (J Med Chem, 2020).

The target in data set [1] is T1, Cytochrome P450 3A4 (Homo sapiens, UniProt P08684). Description: Inhibition of human recombinant CYP3A4 expressed in supersomes assessed as decrease in formation of D-luciferin at 1.89 uM using luciferin-IPA as substrate incubated for 10 mins in presence of NADPH by P450-Glo luminescence assay relative to control. The following applies: recombinant enzyme. Type of data set: ADME. A digest of the protocol: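 P450-Glo assay with supersomes containing POR, cytochrome b5 and recombinant human CYP3A4, 0.1 pmol enzyme. Run in 100 mM KPO4 pH 7.4 with 3 μM Luciferin-IPA, started with NADPH, 10 min at 37 °C. Detection reagent added for 20 min at room temperature, then luminescence read. Final DMSO 0.1%.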
T1 sequence (P08684 whole entry): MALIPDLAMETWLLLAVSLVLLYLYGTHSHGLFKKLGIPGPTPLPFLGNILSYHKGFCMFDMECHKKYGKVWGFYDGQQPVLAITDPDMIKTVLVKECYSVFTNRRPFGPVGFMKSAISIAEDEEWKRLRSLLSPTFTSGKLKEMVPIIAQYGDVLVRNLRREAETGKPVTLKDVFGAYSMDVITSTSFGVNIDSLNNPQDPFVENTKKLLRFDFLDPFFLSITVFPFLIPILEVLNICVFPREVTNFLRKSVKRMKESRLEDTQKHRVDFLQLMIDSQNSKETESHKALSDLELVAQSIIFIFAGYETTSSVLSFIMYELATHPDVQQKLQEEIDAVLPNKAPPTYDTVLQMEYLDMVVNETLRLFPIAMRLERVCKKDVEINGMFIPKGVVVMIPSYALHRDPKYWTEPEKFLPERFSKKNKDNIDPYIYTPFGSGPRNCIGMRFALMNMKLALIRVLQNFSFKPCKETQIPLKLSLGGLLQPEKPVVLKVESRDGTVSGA

The target in data set [2] is T2, Cytochrome P450 1A2 (Homo sapiens, UniProt P05177).
T2 sequence (P05177 whole entry): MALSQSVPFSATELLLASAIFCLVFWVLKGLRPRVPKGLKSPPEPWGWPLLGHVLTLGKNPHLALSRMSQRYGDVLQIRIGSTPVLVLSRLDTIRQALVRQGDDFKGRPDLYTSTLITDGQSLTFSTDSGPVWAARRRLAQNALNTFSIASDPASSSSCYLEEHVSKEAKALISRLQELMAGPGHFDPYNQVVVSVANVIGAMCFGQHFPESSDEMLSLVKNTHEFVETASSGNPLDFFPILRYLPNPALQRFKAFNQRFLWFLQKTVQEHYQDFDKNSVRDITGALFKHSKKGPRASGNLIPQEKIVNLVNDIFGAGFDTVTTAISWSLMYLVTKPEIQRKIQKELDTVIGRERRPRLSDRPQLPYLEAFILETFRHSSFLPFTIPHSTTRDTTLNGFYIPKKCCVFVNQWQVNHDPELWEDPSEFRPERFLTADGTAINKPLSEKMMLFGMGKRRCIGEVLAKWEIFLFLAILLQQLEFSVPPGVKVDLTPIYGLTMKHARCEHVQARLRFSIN
Description: Inhibition of CYP1A2 in human liver microsomes assessed as formation of hydroxytacrine at 1.85 uM using tacrine as substrate incubated for 10 mins in presence of NADPH by LC-MS/MS analysis. Type of data set: ADME. The procedure, abridged: (§1)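 Pooled human liver microsomes with 2 mM NADPH in 100 mM KPO4 pH 7.4, 5 mM MgCl2, 37 °C, technical triplicate, final DMSO 0.2%. Probe (substrate, level, protein, time): 1A2 tacrine 5 μM, 0.2 mg/mL, 10 min; 2B6 bupropion 100 μM, 0.25 mg/mL, 10 min; 2C8 amodiaquine 5 μM, 0.25 mg/mL, 10 min; 2C9 tolbutamide 100 μM, 0.5 mg/mL, 15 min; 2C19 mephenytoin 100 μM, 0.25 mg/mL, 60 min; 2D6 dextromethorphan 5 μM, 0.5 mg/mL, 10 min; 3A4 midazolam 2.5 μM or testosterone 50 μM, 0.25 mg/mL, 10 min. Methanol quench, metabolites measured by LC-MS/MS.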
In general terms: Liver microsomes are a subcellular fraction often used to study metabolism.

Data set [3] deals with T3, Cytochrome P450 2B6 (Homo sapiens, UniProt P20813).
T3 sequence (P20813 whole entry): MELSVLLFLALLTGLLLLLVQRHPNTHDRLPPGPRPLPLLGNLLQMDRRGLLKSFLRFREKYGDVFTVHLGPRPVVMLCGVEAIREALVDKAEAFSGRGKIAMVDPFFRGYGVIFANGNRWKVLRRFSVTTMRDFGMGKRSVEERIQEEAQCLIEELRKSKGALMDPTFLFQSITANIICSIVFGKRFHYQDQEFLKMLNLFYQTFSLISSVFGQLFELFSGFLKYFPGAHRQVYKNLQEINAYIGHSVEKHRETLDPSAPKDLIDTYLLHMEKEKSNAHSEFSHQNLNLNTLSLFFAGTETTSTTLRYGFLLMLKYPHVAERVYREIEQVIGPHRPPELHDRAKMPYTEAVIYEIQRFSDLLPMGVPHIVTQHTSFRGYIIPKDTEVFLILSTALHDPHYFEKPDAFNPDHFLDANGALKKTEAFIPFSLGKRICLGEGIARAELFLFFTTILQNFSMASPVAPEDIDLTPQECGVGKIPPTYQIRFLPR
Description: Inhibition of CYP2B6 in human liver microsomes assessed as formation of hydroxybupropion at 1.85 uM using bupropion as substrate incubated for 10 mins in presence of NADPH by LC-MS/MS analysis. The data set is classed as ADME. The procedure, abridged:
as §1

Data set [4] addresses Cytochrome P450 2C9 (Homo sapiens, UniProt P11712). Description: Inhibition of CYP2C9 in human liver microsomes assessed as formation of alpha-hydroxytolbutamide at 1.85 uM using tolbutamide as substrate incubated for 15 mins in presence of NADPH by LC-MS/MS analysis. The following applies: 0.25 h. Type of data set: ADME. The procedure, abridged:
as §1

Data set [5] addresses Cytochrome P450 2D6 (Homo sapiens, UniProt P10635). Description: Inhibition of CYP2D6 in human liver microsomes at 1.85 uM using dextromethorphan as substrate incubated for 10 mins in presence of NADPH by LC-MS/MS analysis. Type of data set: ADME. The procedure, abridged:
as §1

Data set [6] has as its system ASPC1. Nature of the data set: Increase in CYP3A4 expression in CRISPR/Cas9-mediated CYP3A5 knock-out and doxycycline-induced CYP3A4 overexpressing human AsPC1 cells at 1 uM after 24 hrs by Western blot analysis. Type of data set: ADME, cell-based. The following applies: aspc1, 24 h. The procedure, abridged: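 Overexpression was induced with 100 ng/mL doxycycline. […] Blots were probed with anti-CYP3A4 K03 (also detects CYP3A5) and β-actin, with infrared dye secondaries. Bands were normalized to actin across triplicate gels, with DMSO set as 1.0.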
(In general: Immunoblotting shows a protein as a band on a membrane.)

In data set [7] the test system is ASPC1. Nature of the data set: Cytotoxicity against wild type human AsPC1 cells assessed as cell growth. Type of data set: cell-based. A digest of the protocol:
(§2)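 Cells seeded at 10,000/well. Dox-inducible lines were induced with 100 ng/mL doxycycline, then treated 24 h later with compound at 16 two-fold dilutions (0.0003–10 μM) plus 5 μM midazolam, in 0.66% DMSO final, for 24 h. Phase-contrast confluence imaging followed. Values were normalized to six 0.66% DMSO replicates and fitted with a three-parameter log(inhibitor) vs response curve.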

Data set [8] has as its system ASPC1. Nature of the data set: Cytotoxicity against doxycycline-induced CYP3A5 overexpressing wild type human AsPC1 cells assessed as cell growth. The data set is classed as ADME, cell-based. The procedure, abridged: as §2
The subject of data set [9] is ASPC1. Nature of the data set: Cytotoxicity against CRISPR/Cas9-mediated CYP3A5 knock-out human AsPC1 cells assessed as cell growth. The data set is classed as ADME, cell-based. The procedure, abridged: as §2
Data set [10] concerns the target Cytochrome P450 3A5 (Homo sapiens, UniProt P20815). Description: Binding affinity to His-tagged CYP3A5 (unknown origin) expressed in Escherichia coli DH5alpha assessed as five-coordinate HS ferric heme iron state formation with displacement of distal water ligand by EPR spectroscopy. A digest of the protocol: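 Continuous-wave X-band EPR of purified recombinant enzyme, alone and in complex with ligand. Spectra were compared against the ligand-free form.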

Data set [11] deals with T1, Cytochrome P450 3A4. Nature of the data set: Binding affinity to His-tagged CYP3A4 (unknown origin) expressed in Escherichia coli DH5alpha assessed as retention of axial water ligand with ligand free LS with no new HS formation by EPR spectroscopy. The data set is classed as ADME. The following applies: buffer. A digest of the protocol:
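Continuous-wave X-band EPR of the purified recombinant ligand-free enzyme and of its ligand complex. Ferric heme spin state (LS vs HS) assigned from g-values.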

Data set [12] addresses T1, Cytochrome P450 3A4. Description: Inhibition of CYP3A4 in human liver microsomes assessed as formation of 1-hydroxymidazolam at 1.85 uM using midazolam as substrate incubated for 10 mins in presence of NADPH by LC-MS/MS analysis.

Each structure is given as a SMILES string.

Cytochrome P450 2D6, sequence (P10635 whole entry): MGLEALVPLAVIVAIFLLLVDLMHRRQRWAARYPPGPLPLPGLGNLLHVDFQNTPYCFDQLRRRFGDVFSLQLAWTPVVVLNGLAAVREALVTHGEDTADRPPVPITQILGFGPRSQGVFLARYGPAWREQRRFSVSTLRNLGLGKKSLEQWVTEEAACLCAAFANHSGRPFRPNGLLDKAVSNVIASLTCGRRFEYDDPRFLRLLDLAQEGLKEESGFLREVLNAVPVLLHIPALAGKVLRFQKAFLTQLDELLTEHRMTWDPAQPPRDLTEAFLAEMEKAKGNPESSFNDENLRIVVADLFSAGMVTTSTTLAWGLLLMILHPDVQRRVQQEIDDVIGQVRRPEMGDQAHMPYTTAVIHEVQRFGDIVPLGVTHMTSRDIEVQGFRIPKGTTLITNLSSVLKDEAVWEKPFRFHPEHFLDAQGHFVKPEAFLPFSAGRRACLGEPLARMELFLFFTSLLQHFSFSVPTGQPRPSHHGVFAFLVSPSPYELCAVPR
Cytochrome P450 3A5, sequence (P20815 whole entry): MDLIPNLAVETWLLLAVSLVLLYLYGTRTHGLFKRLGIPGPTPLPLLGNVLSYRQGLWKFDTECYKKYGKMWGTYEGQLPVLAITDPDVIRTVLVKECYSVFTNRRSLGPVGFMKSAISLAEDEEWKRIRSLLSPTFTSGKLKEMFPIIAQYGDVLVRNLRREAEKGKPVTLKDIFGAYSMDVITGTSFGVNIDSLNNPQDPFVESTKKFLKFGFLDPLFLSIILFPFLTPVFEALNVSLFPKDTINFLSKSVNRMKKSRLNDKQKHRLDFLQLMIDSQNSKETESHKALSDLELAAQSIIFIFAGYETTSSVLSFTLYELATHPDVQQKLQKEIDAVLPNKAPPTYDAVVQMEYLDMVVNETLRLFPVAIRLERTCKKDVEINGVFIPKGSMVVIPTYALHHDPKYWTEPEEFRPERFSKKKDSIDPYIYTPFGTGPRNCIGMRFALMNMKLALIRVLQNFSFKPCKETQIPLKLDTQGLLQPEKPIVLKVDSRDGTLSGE
Cytochrome P450 2C9, sequence (P11712 whole entry): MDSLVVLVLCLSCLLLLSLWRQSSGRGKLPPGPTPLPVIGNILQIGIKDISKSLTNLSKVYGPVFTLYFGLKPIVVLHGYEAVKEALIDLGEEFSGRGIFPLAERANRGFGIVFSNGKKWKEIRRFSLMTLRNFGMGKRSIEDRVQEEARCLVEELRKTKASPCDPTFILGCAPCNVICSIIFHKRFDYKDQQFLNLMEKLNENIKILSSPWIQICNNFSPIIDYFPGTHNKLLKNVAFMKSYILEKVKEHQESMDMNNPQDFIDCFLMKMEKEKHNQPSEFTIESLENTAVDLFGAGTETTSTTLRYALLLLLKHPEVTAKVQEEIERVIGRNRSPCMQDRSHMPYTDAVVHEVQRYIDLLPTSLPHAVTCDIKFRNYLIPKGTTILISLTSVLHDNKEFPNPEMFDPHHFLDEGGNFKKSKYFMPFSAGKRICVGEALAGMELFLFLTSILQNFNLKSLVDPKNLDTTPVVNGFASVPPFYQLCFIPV

For `CCC(=O)O[C@]1(C(=O)CCl)[C@@H](C)C[C@H]2[C@@H]3CCC4=CC(=O)C=C[C@]4(C)[C@@]3(F)[C@@H](O)C[C@@]21C` [CLOBETASOL PROPIONATE], the “inhibition (INH)” value in [1], in data set [2], in data set [3], in data set [4], in [5] and in data set [12] was “Not Active” throughout. Besides, the Activity entry in data set [6] is reported as “Not Active”; in [7], “Non-Toxic”; in data set [8] it was “Non-Toxic”; in [9], “Non-Toxic”; in data set [10] it was “Active”; in data set [11] it was “Not Active”.
